Our source for the IC50, viability and inhibition values is ChEMBL document CHEMBL4376814, “Novel cyclin-dependent kinase 9 (CDK9) inhibitor with suppression of cancer stemness activity against non-small-cell lung cancer” (Eur J Med Chem, 2019).

One test concerns CCRF-CEM. Briefly: Antiproliferative activity against human CCRF-CEM cells assessed as inhibition of cell viability after 72 hrs by CCK-8 assay. The class given is functional, cell-based. The essentials:
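Cells kept at 37 °C, 5% CO2 in DMEM or RPMI-1640 with 10% FBS and 1% penicillin/streptomycin, then seeded at 3000 cells/well (adherent) or 10,000 cells/well (suspension). Exposed to a range of concentrations for 72 h. CCK-8 added for 1-4 h before reading A450. […] Three independent experiments.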
On the technique in general: Tetrazolium assays rely on reduction of a dye to a coloured formazan, in cell work by metabolically active cells.

In test [1] the test system is A549. Briefly: Induction of apoptosis in human A549 cells assessed as viable cells at 1 uM after 48 hrs by AnnexinV-FITC/PI staining-based flow cytometric analysis (reference value: 88.8%). The class given is functional. Conditions: A549, 48 h, read-out: Activity. A general note: A flow cytometer gives signals particle by particle.
Test [2] deals with A549. Briefly: Inhibition of tumorsphere formation in human A549 cells after 2 weeks by microscopic analysis. The class given is functional, cell-based.
For test [3], the target named is ALK tyrosine kinase receptor (Homo sapiens) (UniProt Q9UM73). Briefly: Inhibition of recombinant human ALK (1058 to end residues) at 1 uM using KKKSPGEYVNIEF as substrate measured after 40 mins in presence of [gamma33P]ATP by scintillation counting method relative to control.
For test [4], the target named is Activin receptor type-1-like (Homo sapiens) (UniProt P37023). Briefly: Inhibition of recombinant human ALK1 (142 to end residues) at 1 uM using casein as substrate measured after 40 mins in presence of [gamma33P]ATP by scintillation counting method relative to control.
Chain of Activin receptor type-1-like (Homo sapiens) (P37023 whole entry, the tested form may be a part): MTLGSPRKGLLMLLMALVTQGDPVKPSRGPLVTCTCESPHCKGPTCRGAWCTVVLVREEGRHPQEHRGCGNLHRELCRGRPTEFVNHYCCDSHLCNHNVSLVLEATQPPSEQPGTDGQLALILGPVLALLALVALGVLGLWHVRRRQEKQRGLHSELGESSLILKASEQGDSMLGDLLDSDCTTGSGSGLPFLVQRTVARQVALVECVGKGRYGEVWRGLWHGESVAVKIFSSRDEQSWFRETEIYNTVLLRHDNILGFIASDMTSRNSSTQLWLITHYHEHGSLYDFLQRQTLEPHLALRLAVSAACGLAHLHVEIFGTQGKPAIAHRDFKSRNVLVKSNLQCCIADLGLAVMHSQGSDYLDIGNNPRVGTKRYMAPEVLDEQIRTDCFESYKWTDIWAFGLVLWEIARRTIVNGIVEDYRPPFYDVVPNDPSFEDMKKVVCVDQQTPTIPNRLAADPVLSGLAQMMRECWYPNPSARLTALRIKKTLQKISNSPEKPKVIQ
Test [5] addresses Myosin light chain kinase, smooth muscle (Homo sapiens) (UniProt Q15746). Briefly: Inhibition of recombinant human MLCK (1425 to 1771 residues) at 1 uM using calmodulin as substrate measured after 40 mins in presence of [gamma33P]ATP by scintillation counting method relative to control.
The target in test [6] is Calcium/calmodulin-dependent protein kinase kinase 1 (Homo sapiens) (UniProt Q8N5S9). Briefly: Inhibition of recombinant full-length human CaMKK1 at 1 uM using calmodulin as substrate measured after 40 mins in presence of [gamma33P]ATP by scintillation counting method relative to control.
For test [7], the target named is Cyclin-dependent kinase-like 1 (Homo sapiens) (UniProt Q00532). Briefly: Inhibition of recombinant human CDKL1 (1 to 303 residues) at 1 uM using RRRFRPASPLRGP as substrate measured after 120 mins in presence of [gamma33P]ATP by scintillation counting method relative to control.
Test [8] addresses Cyclin-dependent kinase-like 2 (Homo sapiens) (UniProt Q92772). Briefly: Inhibition of human CDKL2 at 1 uM at 1 uM by radiometric method relative to control. Summed up:
(§1)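 Percent inhibition of kinase activity at a single compound concentration, measured by the outsourced Eurofins KinaseProfiler panel. Values are the mean of two independent experiments.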

The target in test [9] is Serine/threonine-protein kinase Nek11 (Homo sapiens) (UniProt Q8NG66). The test is described as follows: Inhibition of recombinant full-length human NEK11 at 1 uM using myelin basic protein as substrate measured after 40 mins in presence of [gamma33P]ATP by scintillation counting method relative to control.
Test [10] deals with Platelet-derived growth factor receptor beta (Homo sapiens) (UniProt P09619). Briefly: Inhibition of recombinant human PDGFRbeta (557 to end residues) at 1 uM using poly[Glu:Tyr] (4:1) as substrate measured after 40 mins in presence of [gamma33P]ATP by scintillation counting method relative to control.
Test [11] deals with cAMP-dependent protein kinase catalytic subunit alpha (Homo sapiens) (UniProt P17612). Briefly: Inhibition of recombinant full-length human PKA at 1 uM using Kemptide as substrate measured after 40 mins in presence of [gamma33P]ATP by scintillation counting method relative to control. The essentials: (§2)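 Single-point inhibition at 1 µM was measured in the Eurofins KinaseProfiler panel. Values are the mean of two independent experiments.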

In test [12] the test system is Mast/stem cell growth factor receptor Kit (Homo sapiens), P10721 [D816V]. Briefly: Inhibition of recombinant human cKit (544 to end residues) D816V mutant at 1 uM using poly(Glu, Tyr) 4:1 as substrate measured after 40 mins in presence of [gamma33P]ATP by scintillation counting method relative to control. Summed up:
as §2

The target in test [13] is Serine/threonine-protein kinase 17A (Homo sapiens) (UniProt Q9UEE5). Briefly: Inhibition of recombinant full-length human DRAK1 at 1 uM using KKLNRTLSFAEPG as substrate measured after 40 mins in presence of [gamma33P]ATP by scintillation counting method relative to control.
Chain of Serine/threonine-protein kinase 17A (Homo sapiens) (Q9UEE5 whole entry): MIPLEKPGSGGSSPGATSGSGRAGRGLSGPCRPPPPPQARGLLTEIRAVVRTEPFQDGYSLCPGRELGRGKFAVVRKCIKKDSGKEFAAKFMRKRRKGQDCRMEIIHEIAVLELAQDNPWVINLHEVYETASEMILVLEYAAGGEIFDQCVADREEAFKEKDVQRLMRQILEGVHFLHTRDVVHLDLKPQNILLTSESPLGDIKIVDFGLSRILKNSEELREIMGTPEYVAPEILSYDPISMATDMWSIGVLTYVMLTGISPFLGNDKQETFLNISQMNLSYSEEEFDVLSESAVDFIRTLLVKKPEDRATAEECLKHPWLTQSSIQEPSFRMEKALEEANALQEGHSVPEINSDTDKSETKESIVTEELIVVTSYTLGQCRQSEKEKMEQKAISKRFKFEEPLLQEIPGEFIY
The target in test [14] is Serine/threonine-protein kinase D2 (Homo sapiens) (UniProt Q9BZL6). Briefly: Inhibition of recombinant full-length human PKD2 at 1 uM using KKLNRTLSVA as substrate measured after 40 mins in presence of [gamma33P]ATP by scintillation counting method relative to control.
Test [15] concerns the target Insulin receptor (Homo sapiens) (UniProt P06213). The test is described as follows: Inhibition of recombinant human IR (1005 to 1310 residues) at 1 uM using KKSRGDYMTMQIG as substrate measured after 40 mins in presence of [gamma33P]ATP by scintillation counting method relative to control.
Test [16] has as its target Tyrosine-protein kinase JAK1 (Homo sapiens) (UniProt P23458). Briefly: Inhibition of recombinant human JAK1 (866 to end residues) at 1 uM using GEEPLYWSFPAKKK as substrate measured after 40 mins in presence of [gamma33P]ATP by scintillation counting method relative to control.
The target of test [17] is SRSF protein kinase 2 (Homo sapiens) (UniProt P78362). Briefly: Inhibition of human SRPK2 (46 to end residues) at 1 uM using RSRSRSRSRSRSRSR as substrate measured after 40 mins in presence of [gamma33P]ATP by scintillation counting method relative to control. The essentials:
as §1

The subject of test [18] is Angiopoietin-1 receptor (Homo sapiens), Q02763 [Q939H,Q940H]. Briefly: Inhibition of human Tie2 Q939H/Q940H mutant (771 to end residues) at 1 uM using poly(Glu, Tyr) 4:1 as substrate measured after 40 mins in presence of [gamma33P]ATP by scintillation counting method relative to control. Summed up:
as §2

The species named for test [19] is Homo sapiens. The test is described as follows: Inhibition of recombinant human MARK1 V16E/T20S double mutant (2 to end residues) at 1 uM using KKKVSRSGLYRSPSMPENLNRPR as substrate measured after 40 mins in presence of [gamma33P]ATP by scintillation counting method relative to control.
Test [20] is filed under the species Homo sapiens. Briefly: Inhibition of recombinant full-length human ATRIP/ATR M211T mutant at 1 uM using GST-cMyc-p53 as substrate measured after 40 mins by fluorescence assay relative to control.
The species named for test [21] is Homo sapiens. The test is described as follows: Inhibition of recombinant full-length human PI3K p120gamma R459Q mutant at 1 uM using phosphatidylinositol-4, 5-bisphosphate as substrate measured after 40 mins by fluorescence assay relative to control.
For test [22], the target named is CDK9/cyclin T1 (Homo sapiens) (UniProt O60563+P50750). The following applies: 1 uM.

Chain of Myosin light chain kinase, smooth muscle (Homo sapiens) (Q15746 whole entry, the tested form may be a part): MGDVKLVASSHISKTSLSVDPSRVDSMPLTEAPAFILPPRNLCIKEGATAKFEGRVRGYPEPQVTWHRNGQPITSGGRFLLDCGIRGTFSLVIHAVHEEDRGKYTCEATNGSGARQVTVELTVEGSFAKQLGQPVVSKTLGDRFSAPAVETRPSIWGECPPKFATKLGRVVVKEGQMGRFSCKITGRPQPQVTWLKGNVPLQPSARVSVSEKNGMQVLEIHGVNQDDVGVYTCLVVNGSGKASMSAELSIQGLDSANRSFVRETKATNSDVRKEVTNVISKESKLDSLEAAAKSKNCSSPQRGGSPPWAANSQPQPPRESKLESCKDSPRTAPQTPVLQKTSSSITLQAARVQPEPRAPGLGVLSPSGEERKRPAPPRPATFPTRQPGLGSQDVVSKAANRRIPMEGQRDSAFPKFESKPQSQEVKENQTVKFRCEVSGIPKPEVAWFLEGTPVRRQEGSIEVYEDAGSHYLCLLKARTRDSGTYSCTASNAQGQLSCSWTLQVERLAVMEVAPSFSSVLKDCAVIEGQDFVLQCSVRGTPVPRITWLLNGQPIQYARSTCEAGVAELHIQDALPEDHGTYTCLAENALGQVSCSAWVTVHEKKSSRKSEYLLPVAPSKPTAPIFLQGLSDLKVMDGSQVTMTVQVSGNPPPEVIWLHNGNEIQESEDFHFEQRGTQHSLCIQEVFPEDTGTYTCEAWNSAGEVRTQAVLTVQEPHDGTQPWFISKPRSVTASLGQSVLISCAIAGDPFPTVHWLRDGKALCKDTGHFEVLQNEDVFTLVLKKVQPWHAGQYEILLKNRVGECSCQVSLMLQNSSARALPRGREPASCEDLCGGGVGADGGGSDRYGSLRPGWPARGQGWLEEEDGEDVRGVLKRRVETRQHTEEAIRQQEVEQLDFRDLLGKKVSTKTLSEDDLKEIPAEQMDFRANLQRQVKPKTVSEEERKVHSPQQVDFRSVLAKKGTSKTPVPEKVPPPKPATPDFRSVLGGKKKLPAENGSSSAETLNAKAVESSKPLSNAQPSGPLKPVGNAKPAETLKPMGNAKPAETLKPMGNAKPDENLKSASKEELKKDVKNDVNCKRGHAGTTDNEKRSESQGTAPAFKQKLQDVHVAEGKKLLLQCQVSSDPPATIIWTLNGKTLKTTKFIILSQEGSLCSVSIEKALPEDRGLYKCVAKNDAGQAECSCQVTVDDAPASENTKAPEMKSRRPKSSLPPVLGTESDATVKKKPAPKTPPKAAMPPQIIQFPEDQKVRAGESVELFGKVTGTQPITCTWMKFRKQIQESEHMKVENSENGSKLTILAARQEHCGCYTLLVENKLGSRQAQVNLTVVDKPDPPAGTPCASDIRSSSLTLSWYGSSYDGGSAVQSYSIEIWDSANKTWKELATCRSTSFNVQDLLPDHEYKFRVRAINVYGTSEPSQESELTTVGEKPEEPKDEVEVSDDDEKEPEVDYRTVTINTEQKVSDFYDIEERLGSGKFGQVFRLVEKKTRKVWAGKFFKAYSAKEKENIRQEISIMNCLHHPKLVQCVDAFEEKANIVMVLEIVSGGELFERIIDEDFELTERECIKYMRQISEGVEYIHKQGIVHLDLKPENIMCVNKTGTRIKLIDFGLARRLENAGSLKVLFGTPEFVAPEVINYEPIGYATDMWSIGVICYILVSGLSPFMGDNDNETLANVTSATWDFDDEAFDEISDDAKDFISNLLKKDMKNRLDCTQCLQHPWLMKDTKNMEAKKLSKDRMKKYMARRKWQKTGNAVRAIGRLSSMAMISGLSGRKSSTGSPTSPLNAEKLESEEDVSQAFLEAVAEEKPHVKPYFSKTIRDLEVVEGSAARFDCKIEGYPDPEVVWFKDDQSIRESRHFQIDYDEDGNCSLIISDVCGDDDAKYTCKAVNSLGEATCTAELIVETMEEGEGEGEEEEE
Chain of Mast/stem cell growth factor receptor Kit (Homo sapiens), P10721 [D816V] (P10721 whole entry D816V): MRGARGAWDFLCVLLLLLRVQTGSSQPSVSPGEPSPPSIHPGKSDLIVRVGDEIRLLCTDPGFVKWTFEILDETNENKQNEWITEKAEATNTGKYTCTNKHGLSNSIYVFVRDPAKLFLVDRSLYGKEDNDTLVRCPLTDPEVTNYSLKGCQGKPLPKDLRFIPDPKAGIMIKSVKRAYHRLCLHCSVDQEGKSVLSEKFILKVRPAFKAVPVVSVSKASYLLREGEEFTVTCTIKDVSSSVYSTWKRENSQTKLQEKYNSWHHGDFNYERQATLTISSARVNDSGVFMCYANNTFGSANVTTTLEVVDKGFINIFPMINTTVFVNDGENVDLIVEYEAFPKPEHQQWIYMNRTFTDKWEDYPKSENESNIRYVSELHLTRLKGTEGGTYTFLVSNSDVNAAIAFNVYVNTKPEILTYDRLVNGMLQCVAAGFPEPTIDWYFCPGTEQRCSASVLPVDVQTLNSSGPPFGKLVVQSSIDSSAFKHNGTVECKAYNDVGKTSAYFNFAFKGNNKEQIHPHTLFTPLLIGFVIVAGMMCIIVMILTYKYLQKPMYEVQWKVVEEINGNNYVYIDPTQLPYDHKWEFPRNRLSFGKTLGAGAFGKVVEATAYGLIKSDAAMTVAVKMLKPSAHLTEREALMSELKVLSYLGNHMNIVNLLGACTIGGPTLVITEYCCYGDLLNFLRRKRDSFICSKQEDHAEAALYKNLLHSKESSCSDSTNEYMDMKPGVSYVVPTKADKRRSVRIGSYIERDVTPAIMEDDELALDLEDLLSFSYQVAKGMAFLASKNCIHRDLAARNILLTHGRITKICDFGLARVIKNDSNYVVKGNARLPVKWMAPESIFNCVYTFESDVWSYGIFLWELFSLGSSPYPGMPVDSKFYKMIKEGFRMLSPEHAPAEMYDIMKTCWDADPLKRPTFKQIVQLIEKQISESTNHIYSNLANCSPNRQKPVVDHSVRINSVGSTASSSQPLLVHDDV
Chain of Tyrosine-protein kinase JAK1 (Homo sapiens) (P23458 whole entry): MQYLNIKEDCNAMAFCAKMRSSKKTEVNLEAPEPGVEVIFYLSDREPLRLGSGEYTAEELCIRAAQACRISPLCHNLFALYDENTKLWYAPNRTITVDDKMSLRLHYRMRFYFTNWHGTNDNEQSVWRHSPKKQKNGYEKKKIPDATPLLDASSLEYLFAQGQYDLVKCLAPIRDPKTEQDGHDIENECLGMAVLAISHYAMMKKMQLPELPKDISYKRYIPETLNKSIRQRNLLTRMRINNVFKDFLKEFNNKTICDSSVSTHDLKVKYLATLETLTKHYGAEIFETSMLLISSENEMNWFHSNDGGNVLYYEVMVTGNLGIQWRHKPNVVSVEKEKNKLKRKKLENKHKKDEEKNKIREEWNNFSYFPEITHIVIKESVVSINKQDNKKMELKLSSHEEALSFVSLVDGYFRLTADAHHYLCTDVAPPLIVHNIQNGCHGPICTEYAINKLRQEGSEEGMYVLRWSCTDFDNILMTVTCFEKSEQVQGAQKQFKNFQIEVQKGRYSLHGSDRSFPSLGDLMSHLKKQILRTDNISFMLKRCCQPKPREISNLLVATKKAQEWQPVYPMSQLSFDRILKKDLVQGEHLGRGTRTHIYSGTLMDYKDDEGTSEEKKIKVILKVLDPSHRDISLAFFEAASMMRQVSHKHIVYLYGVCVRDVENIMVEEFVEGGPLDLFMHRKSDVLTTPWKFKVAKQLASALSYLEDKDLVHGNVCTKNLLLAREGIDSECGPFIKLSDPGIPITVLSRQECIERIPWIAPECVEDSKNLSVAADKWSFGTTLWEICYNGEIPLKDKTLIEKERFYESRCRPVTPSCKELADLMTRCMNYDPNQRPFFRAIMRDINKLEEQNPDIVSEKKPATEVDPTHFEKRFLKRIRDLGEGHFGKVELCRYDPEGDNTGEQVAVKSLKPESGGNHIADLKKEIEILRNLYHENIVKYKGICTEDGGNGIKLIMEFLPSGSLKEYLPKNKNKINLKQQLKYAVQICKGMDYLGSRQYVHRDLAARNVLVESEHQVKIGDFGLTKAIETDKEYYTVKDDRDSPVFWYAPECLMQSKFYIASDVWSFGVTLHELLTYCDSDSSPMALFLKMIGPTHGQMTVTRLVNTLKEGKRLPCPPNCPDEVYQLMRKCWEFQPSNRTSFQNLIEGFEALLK

In the case of `CN(C)C(=O)c1cc2cnc(Nc3ccc(NC(=O)CCCCCCCN=C=S)cc3)nc2n1C1CCCC1`, the 50% inhibitory concentration (IC50) with CCRF-CEM was greater than 10 µM. In addition, the viability at 1 µM in the test with A549 [1] stood at 74.8%. Moreover, the inhibition entry in the test on A549 [2] was “Dose-dependent effect”; in test [3] it was -3%; in test [4] it was -5%; in test [5], 5%; in [6] it was 88%; in test [7], 17%. In addition, the inhibition in test [8] was found to be 57%; in [9], 20%; in test [10], 2%; in [11], 1%; in test [12], 11%; in [13], 22%. The inhibition in test [14] was -6%; in test [15] it was -6%; in test [16] it was 77%; in test [17], 4%; in test [18], 29%; in the test listed under Homo sapiens [19], 59%. The inhibition in the test filed under Homo sapiens [20] is -4%; in the test filed under Homo sapiens [21], 14%; in test [22], 98%.

As usually defined, the IC50 is the midpoint of a concentration-inhibition curve. What is called inhibition is the change of the read-out against control, counted positive when it falls.
